Hits are enriched below; roughly 2.6% of the tested compounds scored in any of these assays.
OX1R antag-1 – antagonists of human orexin 1 receptor (OX1R) | O43613 | OX1R-expressing cells, FRET antagonist read-out | inhibition, % at 6.6 µM | 330,000 compounds, 1.8% hits; in the data active = inhibition mostly above about 38%, no sharp cut-off; inactive = mostly below about 40%;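 note: 0% = agonist challenge alone and 100% = reference antagonist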
OXTR agonist – human OXTR agonism. P30559. CHO-OTR cells, Fluo-8 calcium fluorescence; normalized: DMSO 0%, oxytocin 100%. activation, % at 3 µM. 320,000 compounds, 0.32% hits. AID 2435;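 active = activation above the mean of all tested compounds plus 3 SD, cutoff set per screening run, cut at about 20% in these data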;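 note: peak over basal fluorescence ratio from a 100 s FLIPR kinetic read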
Target sequence (P30559 whole entry, looked up): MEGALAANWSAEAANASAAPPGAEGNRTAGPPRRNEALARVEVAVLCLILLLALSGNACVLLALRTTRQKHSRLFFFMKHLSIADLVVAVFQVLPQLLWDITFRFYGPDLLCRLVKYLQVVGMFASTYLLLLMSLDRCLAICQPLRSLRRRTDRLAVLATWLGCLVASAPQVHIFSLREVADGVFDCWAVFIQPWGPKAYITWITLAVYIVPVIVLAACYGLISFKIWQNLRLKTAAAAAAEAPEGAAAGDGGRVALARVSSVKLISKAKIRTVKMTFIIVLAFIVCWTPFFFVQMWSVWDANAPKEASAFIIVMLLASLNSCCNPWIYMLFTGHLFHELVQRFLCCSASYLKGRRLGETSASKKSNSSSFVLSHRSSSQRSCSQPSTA
CHO parental Ca – counter-screen: ATP calcium response change in parental CHO cells; parental CHO-K1, ATP-induced calcium, Fluo-8 fluorescence; AID 463079; inhibition, % at 5.6 µM; 330,000 compounds, 0.63% hits;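 active = inhibition above that plate's mean sample inhibition plus 3 SD, cut at about 26% in these data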;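 note: 0% = ATP-challenged DMSO wells and 100% = DMSO wells without ATP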
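test system = CHO parental line | reagent = ATP stimulus | measured by = intracellular calcium via Fluo-8 no-wash fluorescent dye | control set = ATP and no-ATP DMSO wells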
OXTR potentiate – potentiators of human oxytocin receptor; P30559; CHO-OTR cells, Fluo-8 calcium fluorescence, potentiator mode; 0% = oxytocin EC15, 100% = EC100; activation, % at 3 µM; 320,000 compounds, 0.061% hits;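 active = activation above that plate's cutoff, the mean activation of tested compounds plus 3 SD, cut at about 6.6% in these data, passing the limit was not always enough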;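 note: 100% uses oxytocin at 75 nM as the full agonist control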
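Assay system: CHO cell line stably expressing human OTR. Reagent: EC15 oxytocin agonist. Dosing: single dose, 3.0 µM nominal final compound concentration. Timing: compound 6 min at room temperature before oxytocin, 100 s read. Signal: kinetic Fluo-8 calcium fluorescence. Controls: oxytocin EC15 low and EC100 high.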
V1aR counter – counter-screen for oxytocin receptor agonists: human V1a receptor agonists. CHO-V1R cells, Fluo-8 calcium fluorescence, agonist mode; 0% DMSO, 100% 3 nM vasopressin. AID 2797. 320,000 compounds, 0.25% hits. P37288. activation, % at 3 µM;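 active = activation above the mean activation of all tested compounds plus 3 SD, per screening run, cut at about 20% in these data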;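 note: signal is peak over basal fluorescence ratio across a 100 second FLIPR read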
OX1R antag-2 – blocks the human orexin 1 receptor; O43613; CHO/OX1R cells, Fluo-8 calcium fluorescence, orexin A; inhibition, % at 5 µM; 330,000 compounds, 0.43% hits;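 active = inhibition above its plate's threshold, mean inhibition of all tested compounds on the plate plus 3 SD, cut at about 37% in these data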;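 note: 0% = orexin A challenge wells and 100% = SB-334867-A antagonist wells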
OXTR pot cf – human OXTR potentiation, confirmation. CHO-OTR cells, Fluo-8 calcium fluorescence; scaled from low-dose to maximal oxytocin. 180 tested, under 10 active. shares compounds with OXTR potentiate. activation, % at 3 µM;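 active = mean percent activation over triplicates above a cutoff set from solvent-only control plates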;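 note: compounds tested in the presence of an EC15 dose of oxytocin; 0% = EC15 oxytocin with DMSO and 100% = EC100 oxytocin with DMSO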
Starred values were filed as active, the others as inactive; . = no result given.

SMILES	OX1R antag-1	OXTR agonist	CHO parental Ca	OXTR potentiate	V1aR counter	OX1R antag-2	OXTR pot cf
Cc1cc(C(=O)N/N=C/c2ccc([N+](=O)[O-])o2)c(C)o1	32	-1	-5	-16	-1	8	.
CC1=Nc2ccccc2/C1=C\c1nc(-c2ccccc2)oc1O	26	3	14	-15	5	19	.
COC(=O)Nc1ccc(S(=O)(=O)N2CCC(C)CC2)cc1	12	0	-8	-7	0	1	.
O=C(NC(=S)Nc1ccccc1N1CCCC1)c1ccc(-c2cccc([N+](=O)[O-])c2)o1	16	0	-19	11*	-1	-16	-7
CSCCC(NC(=O)c1ccccc1Br)C(=O)NNC(=O)c1cc(C)oc1C (stereo not given)	3	0	-3	-6	0	4	.
Cc1ccc(NC(=O)CCS(=O)(=O)c2ccccc2)cc1S(=O)(=O)N1CCOCC1	12	2	-2	11*	1	-16	-1
O=S(=O)(c1ccc(Cl)nc1)N1CCCc2ccccc21	14	-2	-18	8.3*	-1	-25	1
CCn1c(SCC(=O)Nc2nc(C)cs2)nnc1-c1cccnc1	10	0	-6	11*	0	-19	-3
CC(C)CNC(=O)CC(=O)N/N=C/c1ccc(F)cc1	9	2	4	12*	0	0	-3
COc1ccccc1OCCNC(=O)c1cc(=O)[nH]c2ccccc12	16	0	-12	9.1*	0	-9	-2
CCOC(=O)c1c(C)[nH]c(C(=O)CN2C(=O)NC3(CCCC3)C2=O)c1C	8	1	-23	6.3*	0	-20	-7
CCN(CC)c1ccc(NC(=O)CCS(=O)(=O)c2ccc(Br)cc2)c(C)c1	12	0	-26	-1	0	-31	.
CC(=O)c1ccc(N2CCN(c3ncccn3)CC2)c([N+](=O)[O-])c1	30	6	10	-14	9	3	.
O=C(Nc1ccc(C(F)(F)F)cc1)C1CCCCN1S(=O)(=O)c1ccccc1 (stereo not given)	13	-1	-26	-7	2	-18	.
CCOC(=O)c1c(NC(=O)C2C3CCC(O3)C2C(=O)O)sc2c1CCCC2 (stereo not given)	18	0	-6	3	0	-19	.
CCOC(=O)N1CCN(C(=O)COc2ccc(Cl)cc2)CC1	12	2	-11	12*	1	-1	-6
CCOc1ccc(NC(=O)CSc2ncc(-c3ccc(F)cc3)n2Cc2ccco2)cc1	16	-3	-3	-14	1	12	.
Cc1ccc(C)c(N2CCN(C(=O)c3ccc(NS(=O)(=O)c4c(C)noc4C)cc3)CC2)c1	18	4	-14	-13	2	4	.
CCCSc1nnc(NC(=O)Nc2ccc(C)cc2)s1	13	1	-18	-8	1	-26	.
Cc1ccc(C)n1-c1cc([N+](=O)[O-])ccc1-n1ccnc1	16	1	-25	-4	1	-11	.
O=C(CCSc1nnc(-c2ccncc2)o1)Nc1ccccc1Cl	9	0	-13	-10	1	-14	.
CCOC(=O)C1=C(C)Nc2nc(SCC(=O)OC)nn2C1c1cc(F)cc(F)c1 (stereo not given)	3	-2	-24	11*	-1	-37	-13
COCCCNc1c2c(nc3nnnn13)CCCC2	8	2	-5	13*	1	-15	-2
Cc1ccc(S(=O)(=O)C2(C(=O)NC3CCCCC3C)CC2)cc1 (stereo not given)	13	-1	-5	17*	-2	-4	-8
COC(=O)c1cc(S(=O)(=O)N2CCCCC2C)c[nH]1 (stereo not given)	0	0	-8	11*	1	-10	-8
SMILES	OX1R antag-1	OXTR agonist	CHO parental Ca	OXTR potentiate	V1aR counter	OX1R antag-2	OXTR pot cf
Cc1c(C(=O)NCCc2ccccc2)oc2ccccc12	3	-2	-30	11*	-1	-16	-10
O=C(c1ccccc1)N1CCN(S(=O)(=O)N2CCOCC2)CC1	33	2	0	14*	1	-20	-2
CC(=O)N1CCN(C(=O)C(Cc2c[nH]c3ccccc23)NC(=O)c2ccccc2Cl)CC1 (stereo not given)	15	2	3	15*	0	1	-6
CC(C)[C@H]1COCCS(=O)(=O)N1Cc1ccccc1-c1cccc(Cl)c1	13	.	-35	.	.	11	.
CN(Cc1nc2ccccc2c(=O)[nH]1)C(=O)c1ccc(S(=O)(=O)N2CCCC2)cc1	7	3	-7	13*	0	-17	-3
COc1cc(SC)ccc1C(=O)NCCCOC(C)C	7	0	0	11*	0	-18	-7
COCCOc1ccc(C(F)(F)F)cc1NC(=O)c1ccccc1	12	-2	8	14*	-1	-34	-2
CN(C(=O)Cn1cnc2sccc2c1=O)C1CCCCC1	4	0	-11	5	1	-25	.
Cc1cccc(CNc2ncnc3ccc(-c4ccc5c(c4)OCO5)cc23)c1	10	-1	-21	-2	-1	-29	.
Cc1nnc(NC(=O)c2cc(-c3ccncc3)nc3c(C)cccc23)s1	17	-1	-15	15*	-1	-21	5
O=C(OC(C(=O)NCc1ccccc1)c1ccccc1)c1ccco1 (stereo not given)	9	0	-11	14*	-1	-19	-2
O=C(O)c1ccccc1NC(=O)C1CCCO1 (stereo not given)	11	1	5	12*	0	4	1
COc1ccccc1-c1nc2c3ccccc3nc(=S)n2[nH]1	29	2	-4	-1	3	-11	.
O=C(Cc1cccs1)NCCS(=O)(=O)N1CCN(c2cccc(Cl)c2)CC1	10	2	-3	-8	2	-27	.
O=C(NC(c1ccccc1)c1ccccc1)C1CCCC1	7	-2	-9	12*	-1	-21	0
Cc1c(NC(=O)c2ccc(NS(=O)(=O)c3ccc(F)c(F)c3)cc2)c(=O)n(-c2ccccc2)n1C	11	2	-6	4	0	2	.
COc1cc(OC)cc(-c2c(-c3cccs3)c3cc(-c4ccc(C(N)=O)cc4)ccc3n2C)c1	-2	3	-13	13*	2	-57	-5

Screening data: PubChem, The Scripps Research Institute Molecular Screening Center
